Screening results (PubChem BioAssay)
Shown is part of a subset that was picked to be rich in hits.
Cardio protect: myocardial damage modulation in H9c2 cells; AID 588492; H9c2 cardiomyocytes, H2O2 injury protection, ATPLite, 2 h; 0.63% of 360,000 active; protection from H2O2 cell death, % at 20 µM;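 active means compounds giving at least 50% protection of heart cells from peroxide-induced death in the single-dose screen, raw or plate-pattern-corrected value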
CHOP inh: inhibitors of CHOP induction in ER stress response; CHO-K1 CHOP-promoter luciferase, tunicamycin-induced, 15-18 h; inhibition, % at 10 µM; 3.8% of 220,000 active;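 active means compounds that reduced the stress-induced luciferase reporter signal by more than about 70% of percent inhibition, limit read from the data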
UPR CHOP act: apoptotic UPR (CHOP) activation; CHO-CHOP luciferase reporter, luminescence; percent of tunicamycin response over DMSO baseline; activation, % at 10 µM; 0.34% of 330,000 active;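 active means at 10 µM dose, activation of 40% or more, normalized to positive control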
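Test system: CHO-CHOP cells, stable luciferase reporter of PERK-eIF2a-CHOP signalling | Quantity: 500 CHO-CHOP cells per well | Buffer or medium: F12 plus 10% serum | Compound dosing: 10 µM single point, 0.5% DMSO | Schedule: 6 h compound treatment, 37 °C | Signal: Luciferase luminescence | Control set: Tunicamycin high control, DMSO low control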
XBP1 UPR activ: activators of adaptive arm of unfolded protein response (XBP1); CHO-XBP1 luciferase reporter, IRE1-XBP1 UPR activation, luminescence; percent of tunicamycin response, DMSO as zero; 0.33% of 330,000 active; activation, % at 20 µM;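 active means versus positive control, 20 µM dose yields 30% or more activation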
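Material: CHO cell line with stable XBP1 luciferase reporter; schedule: 16-18 h cell attachment at 37 °C, then 6 h compound exposure; signal: glow luminescence from Steady-Glo reagent; medium: serum-containing F12 medium, 10% FBS; benchmarks: tunicamycin 10 µg/mL and vehicle-only wells; read-out: percent activation relative to tunicamycin reference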
iPSC survival up: hiPSC single-cell survival enhancement | ATPlite luminescence; 100% = ROCK inhibitor wells, 0% = DMSO | survival enhancement, % at 20 µM | 0.044% of 360,000 active | AID 602274; in the data active means survival enhancement above about 18%;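 further: cells exposed to compounds for 16 hours before the ATP read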
Numbers stand for hits; n = inactive; x = no result shown.

SMILES	Cardio protect	CHOP inh	UPR CHOP act	XBP1 UPR activ	iPSC survival up
CC(=O)Nc1cccc(NC(=O)c2cc(-c3ccccn3)nc3ccc(Cl)cc23)c1	n	x	n	n	n
Cc1ccccc1N(CC(=O)N/N=C/c1ccc(Cl)cc1)C(=O)c1ccccc1	n	72.5	n	n	n
COCCCn1cc(CN2CC(N3CCN(Cc4ccccc4F)CC3)CS2(=O)=O)nn1 (stereo not given)	x	x	x	x	n
CCCCc1nc(Cl)c(C#N)c2c1CCC2	n	n	n	n	n
N=C1S/C(=C\c2ccccc2F)C(=O)N1c1ccc(F)cc1	n	n	n	n	n
C/C(=N\NC(=O)COc1ccc(C(C)(C)C)cc1)c1ccccc1	n	81.1	n	n	n
Cc1cc(C)nc(Nc2n[nH]c(COc3ccc4ccccc4c3)n2)n1	n	87.2	n	n	n
CCOc1cc2c3c(c1)C(C)CC(C)(C)N3C(=O)C2=O (stereo not given)	n	n	n	n	n
Cc1cccc(NC(=S)NC(C)(C)CC(C)(C)C)c1	n	84.7	n	n	n
CC1=C(C(=O)N2CCCCCC2)CC(CC(=O)NCCc2ccccn2)C(=O)N1Cc1ccc(C(C)(C)C)cc1 (stereo not given)	x	x	x	x	n
CCOC(=O)/C(N=Nc1c(Br)cc(Br)cc1Br)=C(\C)O	n	85	n	n	n
O=C(CN(Cc1ccco1)C(=O)c1ccc(Cl)cc1)Nc1ccc(Cl)c(Cl)c1	n	92.8	n	n	n
O=C(O)c1ccc(/C=N/NC(=O)c2cc3c(ccc4ccccc43)o2)cc1	n	x	n	n	n
Cc1ccc(NC(=O)C2CC2C)cc1S(=O)(=O)N1CCOCC1 (stereo not given)	n	x	n	n	n
CCC(=O)N1CCN(c2ccccc2NC(=S)NC(=O)c2cccc([N+](=O)[O-])c2)CC1	n	n	n	n	n
COc1ccc(S(=O)(=O)n2cnc3cc(C)c(C)cc32)cc1C	n	70.3	n	n	n
O=C1N/C(=N/N=C/c2ccc(O)cc2)SC1Cc1ccccc1 (stereo not given)	n	n	n	n	n
C=CCn1c(=NC(=O)c2ccco2)sc2cc(C(=O)OCC)ccc21	n	84	n	n	n
Cc1nn(CC(=O)N(CC(C)C)C2CCS(=O)(=O)C2)c(C)c1[N+](=O)[O-] (stereo not given)	n	x	n	n	n
CC(=O)NCCNc1nc2c(-c3ccccc3)nnn2c2ccccc12	55	x	n	n	n
Cc1ccc(NC(=O)c2ccc(C)cc2)cc1	n	x	n	n	n
CC(Sc1ccc(Cl)cc1)C(=O)NNC(=O)c1ccccc1O (stereo not given)	n	x	n	n	n
CCN(CC)S(=O)(=O)c1cccc(C(=O)Nc2ccc(S(=O)(=O)NC3=NCCCCC3)cc2)c1	n	x	n	n	n
CCOc1ccc(S(=O)(=O)N(C)CCO)cc1-c1nc2c(C(C)(C)C)nn(C)c2c(=O)[nH]1	56	n	n	n	n
COc1cc2nc(CN3CCN(S(=O)(=O)c4ccccc4[N+](=O)[O-])CC3)[nH]c(=O)c2cc1OC	n	x	x	x	n
SMILES	Cardio protect	CHOP inh	UPR CHOP act	XBP1 UPR activ	iPSC survival up
CC(C)C[C@H]1CN(CCCC[C@@H]2CNC(=O)C(=O)N2CC2CCCCC2)C(=O)C(=O)N1Cc1ccccc1	x	x	x	x	n
CCCNC(=O)c1ccc2c(=O)c(O)c(-c3ccc(F)cc3)[nH]c2c1	57	n	n	n	n
O=C(CN1C(=O)c2ccccc2C1=O)OCC(=O)N1CCc2ccccc2C1	n	n	n	n	n
NC(=O)c1cc2ccccc2o/c1=N/NC(=O)c1cccs1	n	n	n	n	n
COc1cc(C(O)c2nc(-c3ccccc3OC)cs2)ccc1F (stereo not given)	n	x	x	x	n
O=C(O)c1ccccc1C(=O)Nc1ccc(Oc2cccc3ccccc23)cc1	n	78	x	x	n
Cc1c(NC2=CC(=O)CC(C)(C)C2)ccc([N+](=O)[O-])c1C	n	85.0	n	n	n
CCN(CC(=O)Nc1cc(Cl)ccc1C)C(=O)CCc1nc2ccccc2c(=O)[nH]1	68.7	x	n	n	n
COc1ccc(C(=O)NNC(=O)c2ccc3ccccc3n2)cc1	52.3	x	n	n	n
O=C1/C(=C/N(C(=O)c2ccco2)c2ccc(Br)cc2)Sc2ccccc21	n	90	n	n	n
CCC1CCC(C(=O)NC(C(=O)Nc2ccc3c(c2)OCCO3)C(C)C)CC1 (stereo not given)	n	83	n	n	n
CCCCC(=O)NC(c1ccc([N+](=O)[O-])cc1)c1c(O)ccc2ccccc12 (stereo not given)	n	78	n	n	n
COc1ccc(O)c(C(=O)CC(=O)c2ccccc2)c1	x	93	n	n	x
CC(C)(C)c1cc(=O)n(-c2ccccc2)[nH]1	n	70.0	x	x	n
O=C(NC(c1ccc(-c2ccccc2)cc1)c1cnccn1)C1CCN(CCN2C(=O)c3ccccc3C2=O)CC1 (stereo not given)	n	x	x	x	n
Cc1ccc(C2c3c(oc4ccccc4c3=O)C(=O)N2c2nnc(C(C)C)s2)o1 (stereo not given)	n	85	n	n	n
COc1cccc(NC(=O)CN(C)C(=O)Cc2n[nH]c(=O)c3ccccc23)c1	79.1	x	n	n	n
CC(C(=O)N1CCc2ccccc21)N1CCN(S(=O)(=O)c2cccc(C(F)(F)F)c2)CC1 (stereo not given)	n	x	n	n	n
COc1ccc(-n2nc(C(=O)NCC(=O)Nc3cc(OC)c(OC)c(OC)c3)c3ccccc3c2=O)cc1Cl	58	x	n	n	n
COCCNS(=O)(=O)c1ccc(OCC(=O)OC)c(Cl)c1	n	92	n	n	n
Cc1cc(Nc2ccc(Br)cc2)nc(-c2ccccc2O)n1	n	x	n	n	n
CCOc1cc(/C=C/c2nc3ccccc3c(=O)[nH]2)ccc1O	57.1	x	n	n	n
Cc1ccc(C(=O)NCCSc2ccc(Cl)cc2)cc1S(=O)(=O)Nc1ccccc1	n	79	n	n	n
O=C(N/N=C/c1cccc(O)c1)c1ccc(COc2cccc3cccnc23)cc1	n	n	n	n	n
COc1ccc(Sc2nnc(-c3ccccc3)cc2C#N)cc1	n	90	n	n	n
O=C(Nc1cccc(-c2cnc3ccccc3n2)c1)c1ccccc1	n	n	n	n	n
